M1 antagonist: antagonists of rat M1 muscarinic receptor. Muscarinic acetylcholine receptor M1 (Rattus norvegicus), P08482. CHO-M1 cells, Fluo-4 calcium, ACh EC80 antagonist mode; active compounds read low. B-score at 10 µM. actives 3.4% (n = 64,000);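 active = calcium fluorescence response, raw or row-and-column corrected B-score, differing from the plate sample mean either way at a set confidence level, mostly lower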
Target sequence (P08482 whole entry, looked up): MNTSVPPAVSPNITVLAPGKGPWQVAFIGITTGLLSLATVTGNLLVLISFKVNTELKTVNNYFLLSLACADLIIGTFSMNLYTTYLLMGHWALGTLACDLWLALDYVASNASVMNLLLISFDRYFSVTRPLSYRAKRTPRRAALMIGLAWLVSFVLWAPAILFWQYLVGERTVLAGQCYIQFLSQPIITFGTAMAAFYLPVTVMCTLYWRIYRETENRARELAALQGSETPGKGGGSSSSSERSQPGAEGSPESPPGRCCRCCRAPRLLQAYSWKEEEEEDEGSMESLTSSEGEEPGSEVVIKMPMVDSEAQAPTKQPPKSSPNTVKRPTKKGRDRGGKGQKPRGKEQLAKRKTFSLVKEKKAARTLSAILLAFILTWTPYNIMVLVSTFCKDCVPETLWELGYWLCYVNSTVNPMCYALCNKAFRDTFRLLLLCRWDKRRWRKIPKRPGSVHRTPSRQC
BAP1 inh: inhibitors of BAP1 deubiquitinase, primary screen, biochemical, Ub-AMC fluorescence, kinetic. recombinant BAP1, Ub-AMC hydrolysis fluorescence kinetic; active compounds read low. calls only at 20 µM. actives 0.48% (n = 72,000). AID 436, 2006;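 active = activity remaining at or below 50% of control, provided the compound also passes the data quality filters; inactive = the rest, including low values that fail the filters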;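 note: 100% = DMSO wells rate and 0% = substrate alone blank rate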
Hsp90 inh: tumor Hsp90 inhibitors, primary screen, cell lysate, fluorescence polarization, NCI-N417 lysate. AID 429, 2006. inhibition, % at 30 µM. actives 0.35% (n = 64,000). Cy3B-geldanamycin FP displacement;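 active = inhibition above 50%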;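 note: 0% = tracer plus lysate wells and 100% = tracer alone without lysate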
Ecoli WT expand: growth inhibitors of wild-type E. coli, primary screen, strain BW25113, expanded library, OD600; OD600 absorbance; growth inhibition, % at 100 µM; actives 0.15% (n = 98,000);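 active = growth inhibition above about 50% at one test dose, limit read from the data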;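 note: growth measured after 20 h incubation at 37 °C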
Ecoli tolC: growth inhibitors of E. coli tolC mutant, primary screen, strain BW25113 ΔtolC::kan, 384-well; OD615; growth inhibition, % at 10 µM (by protocol); actives 2.2% (n = 65,000); AID 573, 2007;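 active = growth inhibition at or above a cutoff equal to the mean over every tested compound plus 3 SD, cut at about 60% in these data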;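 note: growth measured after 20 h incubation at 37 °C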
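Test system: E. coli BW25113 ΔtolC::kan bacteria; incubation: 37 °C, 20 h exposure; medium: LB broth supplemented with 50 µg/mL kanamycin; read-out basis: percent growth inhibition; signal: A615 absorbance measurement; compound: 10 µM final, single dose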
M1 ag: M1 muscarinic receptor agonists, primary screen, CHO-M1 cells, Fluo-4 calcium, agonist mode; B-score at 10 µM; Fluo-4 calcium fluorescence; active compounds read high; actives 3% (n = 64,000); Muscarinic acetylcholine receptor M1;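 active = fluorescence rise, raw or as B-score row- and column-corrected plate score, outside the 99.7% band of its plate's samples, either direction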
M1 antag conf: rat M1 muscarinic receptor antagonists, confirmation, CHO cells, Fluo-4 calcium, duplicate. shares compounds with M1 antagonist. ACh EC80 antagonism; active compounds read low. calcium response (max-min fluorescence) at 10 µM. actives 43% (n = 1,700). AID 677, 2007;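 active = calcium response below the same-plate mean of wells given acetylcholine alone at its 80%-effect dose, minus 3 SD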;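 note: raw fluorescence intensity difference in arbitrary instrument units and not normalized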
mGluR4 antag: human mGluR4 response to M1 antagonist hits, M1 allosteric modulator project, cell-based, antagonist mode, secondary assay 1; shares compounds with M1 antagonist; CHO-mGluR4 calcium flux, Fluo-4 fluorescence, glutamate EC80; active compounds read low; fluorescence response (max-min) at 10 µM; actives 0.9% (n = 1,700);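 active = fluorescence response below the plate's average for near-maximal glutamate wells, less 3 SD of those wells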;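 note: raw unnormalized fluorescence span taken in the window right after glutamate addition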
* hit, by the source's call; i = inactive; . = no result given. Rows were chosen to be rich in hits. Some 5.1% of all compounds tested hit in one or more screens of this group.

SMILES | M1 antagonist | BAP1 inh | Hsp90 inh | Ecoli WT expand | Ecoli tolC | M1 ag | M1 antag conf | mGluR4 antag
CCOC(=O)C1=C(C)OC(N)=C(C#N)C1c1cc2c(cc1Br)OCO2 (stereo not given) | -1.9* | i | 1 | 10 | 13 | -0.73 | 417* | 208
NC(=O)NC(Cc1ccccc1)C(=O)O (stereo not given) | 0.14 | i | -1 | . | -9 | 0.69 | . | .
O=C(COC(=O)CCNS(=O)(=O)c1ccc(Cl)cc1)NCc1ccco1 | -2.8* | i | -2 | 5 | -5 | 1.4 | 612 | 240
O=C(Nc1ccccc1)OCC1CCCN2CCCCC12 (stereo not given) | -0.67 | . | . | 2 | -8 | 0.2 | . | .
C=CCc1ccccc1OCC(O)CN(C(C)C)C(C)C (stereo not given) | -2* | i | -5 | -6 | -8 | 0.038 | 382* | 230
CCn1c(=O)c(C(=O)Nn2c(C)nc3ccccc3c2=O)c(O)c2ccccc21 | -14* | i | -2 | 3 | 91* | 0.75 | 611 | 192
CCOC(=O)c1ccc(-n2c(C)nc3ccccc3c2=O)cc1 | 0.58 | i | 1 | 1 | -9 | -0.51 | . | .
CCOc1ccc(C(=O)Nc2ccc(OC)c3ccccc23)cc1 | . | i | . | . | . | . | . | .
CC(=O)Nc1ccc(CN2CCCCCCC2)cc1 | -1.9* | i | -1 | -4 | -23 | -0.25 | 488* | 208
O=C(O)CCC(=O)Nc1ccc(S(=O)(=O)Nc2nccs2)cc1 | -11* | i | -3 | . | 0 | -0.078 | 695 | 195
CC(C)(C)S(=O)(=O)c1ccccc1C(=O)O | 1.5 | i | -4 | 3 | -34 | -0.88 | . | .
CCC(c1nnnn1Cc1ccco1)N(Cc1ccccc1OC)Cc1cc2cc(C)ccc2[nH]c1=O (stereo not given) | -2.2* | . | -1 | -9 | 23 | 0.65 | 590 | 201
O=C(Nc1ccc(NS(=O)(=O)c2ccc(Br)c(C(=O)Nc3ccccc3)c2)cc1)c1ccccc1 | . | i | . | . | . | . | . | .
Cc1cccc(OCC(=O)Nc2ccc3c(c2)OCCO3)c1 | -5* | i | 1 | 1 | -3 | 0.28 | 653 | 247
Cc1onc(-c2ccccc2Cl)c1C(=O)Nc1ccc(-n2nncc2-c2ccco2)cc1 | -1.9* | . | -7 | -4 | 44 | -0.21 | 379* | 208
Nc1nc2nonc2nc1N1CCCCC1 | -0.2 | i | 3 | 9 | -18 | -0.78 | . | .
CCOC(=O)c1cc2sccc2n1CC(=O)Nc1ccc2c(c1)OCCO2 | -0.93* | i | 0 | -11 | 7 | -1 | 494 | 218
CCOC(=O)N1CCc2c(sc(NC(C)=O)c2C(N)=O)C1 | -0.52 | i | 0 | . | -8 | -0.67 | . | .
CCN(CC)CCCn1c(C)cc2c(c1=O)C(c1cccc(Cl)c1)C(C#N)=C(N)O2 (stereo not given) | -4.9* | i | -3 | 8 | 4 | -0.55 | 644 | 227
O=[N+]([O-])c1sc2ccccc2c1-[n+]1ccccc1 | . | i | . | . | . | . | . | .
CCOC(=O)c1ccc(NC(=O)c2ccc(CN3CCOCC3)cc2)cc1 | -7.3* | i | -2 | -2 | -14 | 1.6 | 418* | 259
CCn1c(CNc2ccccc2Cl)nnc1SCC(=O)NCc1ccccc1 | -3* | i | -7 | 3 | 10 | 0.34 | 465* | 239

Source: PubChem
